ChEMBL document CHEMBL1122847, “Antitrichomonal activity of mesoionic thiazolo[3,2-a]pyridines” (1985)
≈ marks a conversion by molar mass, not a printed value.

How the values were obtained:
Mesocricetus auratus [1] = species: Mesocricetus auratus; experiment: Value is expressed as the ratio of (Tritrichomonas foetus) animals cured / total number(5) infected at day 4 post treatment after 4 days of treatment
Tritrichomonas suis [2] = experiment: The minimum lethal concentration (MLC) against Trichomonas foetus; format: functional
Method in brief: (§1)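 Broth microdilution in Kupferberg's medium (pH 7.2); compounds serially diluted 200–0.2 µg/mL in duplicate; each well inoculated with T. foetus at 15 parasites/mm3 in broth, overlaid with sterile mineral oil; 30 °C for 48 h; wells examined microscopically for viable parasites; MLC = lowest concentration without viable parasites; single values reflect consistent duplicate end points.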

Cricetinae gen. sp. [3] = experiment: Value is expressed as the ratio of (Tritrichomonas foetus) animals cured / total number(5) infected at day 1 post treatment after 4 days of treatment; format: functional, Cricetulus griseus
Method in brief: (§2)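 From day 3 postinfection, animals got one daily intravaginal 2% (w/w) propylene glycol cream dose plus two daily sc suspension doses (100 mg/kg) for 4 days. Vaginal washings (Kupferberg's medium) were taken days 1 and 4 posttreatment and checked microscopically for viable parasites.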

Cricetinae gen. sp. [4] = experiment: Value is expressed as the ratio of (Tritrichomonas foetus infected) animals cured / total number(5) infected at day 1 post treatment after 4 days of treatment; format: functional, Cricetulus griseus
Method in brief: as §2

Cricetinae gen. sp. [5] = experiment: Value is expressed as the ratio of (Tritrichomonas foetus infected) animals cured / total number(5) infected at day 4 post treatment after 4 days of treatment; format: functional, Cricetulus griseus
Method in brief: as §2

Tritrichomonas suis [6] = experiment: The minimum lethal concentration (MLC) is determined in Trichomonas foetus; format: functional
Method in brief: as §1

Mesocricetus auratus [7] = species: Mesocricetus auratus; experiment: Value is expressed as the ratio of (Tritrichomonas foetus infected) animals cured / total number(15) infected at day 1 post treatment after 4 days of treatment
Mesocricetus auratus [8] = species: Mesocricetus auratus; experiment: Value is expressed as the ratio of (Tritrichomonas foetus infected) animals cured / total number(15) infected at day 4 post treatment after 4 days of treatment

| Compound | MLC (Tritrichomonas suis [2]) [µg/mL] | further results |
| --- | --- | --- |
| [O-]c1c(-c2cccnc2)sc2cccc[n+]12 | 12.5 (≈ 54.8 µM) | Activity (Mesocricetus auratus [1]): 0; Activity (Cricetinae gen. sp. [3]): 0 |
| [O-]c1c(-c2ccc(Cl)cc2)sc2cccc[n+]12 | 25 (≈ 95.5 µM) | Activity (Mesocricetus auratus [1]): 0; Activity (Cricetinae gen. sp. [3]): 0 |
| Nc1ccccc1-c1sc2cccc[n+]2c1[O-] | 3.12 (≈ 12.9 µM) | – |
| CC(C)(C)c1ccc(-c2sc3cccc[n+]3c2[O-])cc1 | 25 (≈ 88.2 µM) | – |
| [O-]c1c(-c2ccccc2)sc2c(O)ccc[n+]12 | >200 | – |
| COc1ccc(-c2sc3cccc[n+]3c2[O-])cc1 | 6.25 (≈ 24.3 µM) | Activity (Mesocricetus auratus [1]): 0; Activity (Cricetinae gen. sp. [3]): 0 |
| Cc1ccc(-c2sc3cccc[n+]3c2[O-])cc1 | 12.5 (≈ 51.8 µM) | Activity (Mesocricetus auratus [1]): 0; Activity (Cricetinae gen. sp. [3]): 0 |
| O=[N+]([O-])c1ccc2sc(-c3ccccc3)c([O-])[n+]2c1 | 200 (≈ 735 µM) | – |
| O=[N+]([O-])c1ccc(-c2sc3cccc[n+]3c2[O-])cc1 | >200 | – |
| Cc1cccc2sc(-c3ccccc3)c([O-])[n+]12 | >200 | – |
| [O-]c1c(-c2ccccc2)sc2nccc[n+]12 | >200 | – |
| O=[N+]([O-])c1ccc[n+]2c([O-])c(-c3ccccc3)sc12 | 0.8 (≈ 2.94 µM) | Activity (Mesocricetus auratus [1]): 0; Activity (Cricetinae gen. sp. [3]): 0 |
| [O-]c1c(-c2ccccc2)sc2sc3ccccc3[n+]12 | >200 | – |
| O=[N+]([O-])c1cccc(-c2sc3cccc[n+]3c2[O-])c1 | >200 | – |
| [S-]c1c(-c2ccc(Cl)cc2)sc2cccc[n+]12 | >200 | – |
| [O-]c1c(-c2ccccn2)sc2cccc[n+]12 | 25 (≈ 110 µM) | Activity (Mesocricetus auratus [1]): 0; Activity (Cricetinae gen. sp. [3]): 1 |
| CCOC(=O)C(Sc1ccccn1)c1ccccc1 (stereo unspecified) | >200 | Activity (Cricetinae gen. sp. [4]): 0; Activity (Cricetinae gen. sp. [5]): 0 |
| [O-]c1c(-c2ccccc2Cl)sc2cccc[n+]12 | 100 (≈ 382 µM) | Activity (Mesocricetus auratus [1]): 0; Activity (Cricetinae gen. sp. [3]): 0 |
| [S-]c1c(-c2ccccc2)sc2cccc[n+]12 | >200 | – |
| Nc1ccc(-c2sc3cccc[n+]3c2[O-])cc1 | 1.6 (≈ 6.6 µM) | Activity (Mesocricetus auratus [1]): 0; Activity (Cricetinae gen. sp. [3]): 0 |
| Nc1ccc[n+]2c([O-])c(-c3ccccc3)sc12 | 200 (≈ 825 µM) | – |

| Compound | MLC (Tritrichomonas suis [2]) [µg/mL] | further results |
| --- | --- | --- |
| [O-]c1c(-c2ccccc2)sc2ccc3ccccc3[n+]12 | >200 | – |
| O=[N+]([O-])c1ccccc1-c1sc2cccc[n+]2c1[O-] | 25 (≈ 91.8 µM) | – |
| CN(C)c1ccc(-c2sc3cccc[n+]3c2[O-])cc1 | 0.8 (≈ 2.96 µM) | Activity (Mesocricetus auratus [1]): 0; Activity (Cricetinae gen. sp. [3]): 0 |
| O=C([N-]c1c(-c2ccccc2)sc2cccc[n+]12)c1ccccc1 | >200 | – |
| [O-]c1c(Sc2ccc(Cl)cc2)sc2cccc[n+]12 | >200 | – |
| [O-]c1c(/C=C/c2ccccc2)sc2cccc[n+]12 | 200 (≈ 789 µM) | – |
| [O-]c1c(-c2ccncc2)sc2cccc[n+]12 | 50 (≈ 219 µM) | Activity (Mesocricetus auratus [1]): 0; Activity (Cricetinae gen. sp. [3]): 4 |
| COc1ccc(-c2sc3cccc[n+]3c2[S-])cc1 | >200 | – |
| O=C([O-])C(Sc1ccccn1)c1ccccc1.[Na+] (stereo unspecified) | >200 | Activity (Cricetinae gen. sp. [4]): 0; Activity (Cricetinae gen. sp. [5]): 0 |
| [O-]c1c(-c2ccccc2)sc2cccc[n+]12 | 12.5 (≈ 55 µM) | Activity (Mesocricetus auratus [1]): 0; Activity (Cricetinae gen. sp. [3]): 0 |
| [O-]c1c(-c2ccccc2)oc2cccc[n+]12 | >200 | Activity (Mesocricetus auratus [1]): 0; Activity (Cricetinae gen. sp. [3]): 0 |
| OC1=C(c2ccccc2)SC(c2ccccc2)N1c1ccccc1 (stereo unspecified) | – | MLC (Tritrichomonas suis [6]): >200 µg/mL |
| Nc1cccc(-c2sc3cccc[n+]3c2[O-])c1 | 12.5 (≈ 51.6 µM) | – |
| Nc1ccc2sc(-c3ccccc3)c([O-])[n+]2c1 | 100 (≈ 413 µM) | – |
| CC(=O)Nc1ccc(-c2sc3cccc[n+]3c2[O-])cc1 | >200 | – |
| CC(=O)Nc1cccc(-c2sc3cccc[n+]3c2[O-])c1 | 200 (≈ 703 µM) | – |
| CC(=O)[N-]c1c(-c2ccccc2)sc2cccc[n+]12 | >200 | – |
| Cc1cc[n+]2c([O-])c(-c3ccccc3)sc2c1 | 200 (≈ 829 µM) | – |
| [O-]c1c(-c2ccccc2)sc2cncc[n+]12 | >200 | – |
| Br.[NH-]c1c(-c2ccccc2)sc2cccc[n+]12 | >200 | – |
| Cc1ncc([N+](=O)[O-])n1CCO [METRONIDAZOLE] | – | Activity (Mesocricetus auratus [7]): 15; Activity (Mesocricetus auratus [8]): 15 |
